Measured values collected from several papers.
Compare with care: the assays were run in different laboratories.
Target: Tyrosine-protein kinase ZAP-70 (ZAP70, Homo sapiens, UniProt P43403)
Sequence (P43403 1-619, as in one of the studies): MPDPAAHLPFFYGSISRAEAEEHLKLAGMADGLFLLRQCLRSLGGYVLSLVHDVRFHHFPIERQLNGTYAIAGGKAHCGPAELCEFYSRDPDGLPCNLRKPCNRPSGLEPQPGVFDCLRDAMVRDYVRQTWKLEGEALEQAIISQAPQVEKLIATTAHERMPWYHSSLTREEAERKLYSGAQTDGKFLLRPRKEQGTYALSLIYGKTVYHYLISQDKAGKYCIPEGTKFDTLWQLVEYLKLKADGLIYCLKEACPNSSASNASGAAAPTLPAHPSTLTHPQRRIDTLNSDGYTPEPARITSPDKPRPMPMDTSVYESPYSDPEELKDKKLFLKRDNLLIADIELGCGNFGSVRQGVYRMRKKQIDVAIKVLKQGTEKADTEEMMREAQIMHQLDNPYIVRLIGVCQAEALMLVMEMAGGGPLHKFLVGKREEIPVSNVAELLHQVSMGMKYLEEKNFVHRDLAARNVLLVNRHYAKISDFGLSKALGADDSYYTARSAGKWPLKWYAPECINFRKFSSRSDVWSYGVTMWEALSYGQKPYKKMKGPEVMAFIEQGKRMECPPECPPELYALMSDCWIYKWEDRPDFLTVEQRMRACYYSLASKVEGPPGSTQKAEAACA

Cc1[nH]c(/C=C2\C(=O)Nc3ccc(F)cc32)c(C)c1C(=O)N[C@H]1CCN(C(=O)N(C)C)C1  remaining activity (enzyme activity, inhibitor; 0.1 µM): 105%
O=C(Nc1cnn(-c2csc(C(=O)NC3COC3)c2)c1)Nc1c(F)cccc1Cl  remaining activity (enzyme activity, inhibitor; 5 µM): 104%
Nc1nc(Nc2ccc(S(N)(=O)=O)cc2)nn1C(=O)c1c(F)cccc1F  remaining signal (cell-free assay; 0.5 µM): 94.8%
Cc1ccc(C(=O)Nc2ccc(CN3CCN(C)CC3)c(C(F)(F)F)c2)cc1C#Cc1cnc2cccnn12  remaining activity (enzyme activity, inhibitor; 23.5 nM): 99%
COc1cc(/C=C/C(=O)CC(=O)/C=C/c2ccc(O)c(OC)c2)ccc1O  activity vs control (enzyme activity, inhibitor; 1 µM): 108%
CCN(CC)CCNC(=O)c1c(C)[nH]c(/C=C2\C(=O)Nc3ccc(F)cc32)c1C  inhibition (enzyme activity, inhibitor; 10 µM): 11%
O=C(Nc1ccc(Oc2ccc(F)cc2)cc1)N1CCc2ncccc2[C@H]1c1ccc(F)cc1  remaining binding (cell-free assay, competition with immobilised ligand; 1 µM): 91%
CN1CC(Oc2cnc(C#N)cc2-c2ccn3nc(NC(=O)C4CC4)cc3c2)C1  inhibition (enzyme activity, inhibitor; 1 µM): 8%
O=C1Nc2ccc(Cl)cc2C1=Cc1cc(Cl)c(O)c(Cl)c1  remaining signal (cell-free assay; 0.5 µM): 95%
COCCOc1nc(-c2ccc(Cl)nc2)nc2c1CN(C(=O)c1ncn3ccccc13)CC2  remaining binding (cell-free assay, competition with immobilised ligand; 0.1 µM): 95%
CNC(=O)c1cc(Oc2ccc(NC(=O)Nc3ccc(Cl)c(C(F)(F)F)c3)cc2)ccn1  inhibition (enzyme activity, inhibitor; 0.3 µM): -1%
CC(=O)N1CCC(c2ccc(C(=O)NC(=N)N)cc2C(F)(F)F)CC1  remaining binding (cell-free assay, competition with immobilised ligand; 1 µM): 100%
CC(C)(O)[C@H]1CC[C@H](Nc2ccc3ncc(-c4cccc(C(F)(F)F)c4)n3n2)CC1  remaining activity (enzyme activity, inhibitor; 1 µM): 93.4%
COc1cc(Nc2cnc(C#N)c(O[C@H](C)CN(C)C)n2)ncc1-c1cnn(C)c1  remaining activity (enzyme activity, inhibitor, radiometric; 1 µM): 104%
Nc1ncnc2occ(-c3ccc(NC(=O)Nc4cc(C(F)(F)F)ccc4F)cc3)c12  remaining signal (cell-free assay, inhibitor; 20 µM): 2.4%
COc1ccc2c(c1)O[C@H](c1ccc(OC)c(OC)c1)C[C@@H]2NC(=O)C1(c2ccc3c(c2)OC(F)(F)O3)CC1  remaining binding (cell-free assay, competition with immobilised ligand; 1 µM): 93%
CNCc1ccc(-c2cc(-c3nc(-c4ccc(S(=O)(=O)C(C)C)cc4)cnc3N)on2)cc1  inhibition (enzyme activity, inhibitor; 0.4 µM): 0%
N#CCCc1ccc2c(c1)-c1[nH]c3ccc([N+](=O)[O-])cc3c1CC(=O)N2  remaining signal (cell-free assay; 0.5 µM): 106%
CC(C)(C)c1nc(-c2cccc(NS(=O)(=O)c3c(F)cccc3F)c2F)c(-c2ccnc(N)n2)s1  remaining activity (enzyme activity, inhibitor, radiometric; 1 µM): 92%
CC/C(=N\NC(=O)NCc1cccc(O)c1)c1ccc(O)c(C)c1O  inhibition (enzyme activity, inhibitor; 0.1 µM): -2.1%
CCN(CC)CCNC(=O)c1c(C)[nH]c(/C=C2\C(=O)Nc3ccc(F)cc32)c1C  remaining activity (enzyme activity, inhibitor; 0.1 µM): 101%
FC(F)(F)Oc1cccc(-c2cnc3ccc(-c4ccncc4)nn23)c1  activity vs control (enzyme activity, inhibitor, radiometric; 5 µM): 104%
CCCOc1ccc([C@H]2[C@H](C(=O)O)[C@@H](c3ccc4c(c3)OCO4)CN2CC(=O)Nc2c(CC)cccc2CC)cc1  remaining binding (cell-free assay, competition with immobilised ligand; 1 µM): 50%
CS(=O)(=O)Nc1cccc(-c2csc(NC(=O)CSc3nc4nccnc4c(=O)n3CCc3ccccc3)n2)c1  inhibition (enzyme activity, inhibitor; 10 µM): 9%
Cc1sc(C(=O)NC2COC2)cc1-n1cc(NC(=O)Nc2c(F)cccc2Cl)cn1  remaining activity (enzyme activity, inhibitor; 10 µM): 103%
CS(=O)(=O)N1CCCC(NC(=O)[C@H](CCC2CCCCC2)NC(=O)c2ccc(CNc3ncnc4c3nnn4-c3ccccc3)cc2)C1 (stereo partly shown)  remaining binding (cell-free assay, competition with immobilised ligand; 0.1 µM): 100%
COc1cc2ncnc(Nc3ccc(Oc4ccccc4)cc3C)c2cc1OC  inhibition (enzyme activity, inhibitor; 1 µM): 0%
Cc1c(NC(=O)c2cc(C(N)=O)nc3cc(F)ccc23)c(C(F)(F)F)nn1Cc1ccc(C(C)(C)C)cc1  remaining binding (cell-free assay, competition with immobilised ligand; 1 µM): 100%
CCCOc1ccc(OC)c(F)c1C(=O)c1ccc(C(=O)N[C@@H]2CNC[C@H]2NC(=O)c2ccc3[nH]ncc3c2)cc1  remaining activity (enzyme activity, inhibitor; 10 µM): 90%
COc1cc(-c2cn(C3CCc4ccccc4N(CC(F)(F)F)C3=O)nn2)ccc1-n1ccc(C)n1 (stereo not shown)  remaining binding (cell-free assay, competition with immobilised ligand; 1 µM): 82%
Cc1ccc(C(=O)NCc2ccsc2)cc1C#Cc1cn(C(C)C)c2ncnc(N)c12  activity vs control (enzyme activity, inhibitor; 1 µM): 89%
